Assay results: paper PMC11665415 (Neurobiology of Pain, 2024)
“Also recorded” adds a separate entry of the source. Read-outs that look alike come from different tables or passages of the source.

How the values were obtained:
[1] = test system: voltage-gated sodium channels; type: cell-based, rat; details: for Effect on density of sodium currents: acute application
SH-SY5Y cells = SH-SY5Y cells treated at 5 µM; ref Drewry et al., 2022; cited from earlier work
PIKfyve = details: 403 wild-type human kinases; ref Drewry et al., 2022; cited from earlier work
potassium channels = test: Whole-cell patch-clamp recordings of total potassium currents; type: cell-based, rat
Procedure, shortened: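 Rat DRG neurons cultured in medium with 10 % FBS and 15 ng/ml NGF, on poly-D-lysine/laminin-coated coverslips at 37 °C, 5 % CO₂, and used within 24 h. Whole-cell patch clamp with test compound (10 µM) or 0.1 % DMSO in the external solution. Current density–voltage and peak current density (pA/pF) given as mean ± SEM.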

naïve mice [2] = test: Rotarod test of motor coordination in naïve mice; type: in vivo, mouse; details: male and female naïve mice, 30 mg/kg IP
Procedure, shortened: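 Naïve male and female mice received test compound at 30 mg/kg IP, dissolved in 30 % DMSO. Motor coordination measured on the rotarod. A mouse that fell was placed back on the cylinder and the session continued.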

[3] = test system: capsaicin-induced mechanical allodynia; test: Capsaicin pain model, mechanical allodynia; type: in vivo, mouse; details: 30 mg/kg IP
Procedure, shortened: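 Mice got intraplantar capsaicin (12 µg in 10 µL; vehicle 80 % saline, 10 % ethanol, 10 % Tween80) in the left footpad under isoflurane. One h later: single IP dose of test compound at 30 mg/kg or vehicle (30 % DMSO). 50 % paw withdrawal threshold by von Frey up-down method, baseline then 0–4 h post-dose. AUC over 0–4 h. n = 8 per sex. Two-way ANOVA with Tukey; one-way ANOVA with Dunnett for AUC.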

naïve mice [4] = test: Mechanical and cold sensitivity in naïve mice; type: in vivo, mouse; details: male and female naïve mice, 30 mg/kg IP
Procedure, shortened: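 Naïve male and female mice got test compound at 30 mg/kg IP in 30 % DMSO, with a 1 h wait before testing. Mechanical sensitivity measured with von Frey filaments by the up-down method. Cold sensitivity measured by applying an acetone drop to the hind paw.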

viral entry = details: 1 µM, multiple cell types; ref Drewry et al., 2022; cited from earlier work
[5] = Snapshot/standard pharmacokinetics in CD-1 mice; type: in vivo, mouse; details: for half-life: male, CD-1, mouse, plasma
[6] = Snapshot pharmacokinetics in Balb/C mice; type: in vivo, mouse; details: 10 or 30 mg/kg IP or PO, up to five hours after dosing
[7] = test system: SNI-induced cold allodynia; test: Spared nerve injury; type: in vivo, mouse; details: for SNI-induced cold allodynia, AUC between 0 and 6 h: day 28 post-SNI
[8] = test system: SNI-induced mechanical allodynia; test: Spared nerve injury; type: in vivo, mouse
Procedure, shortened: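 On day 28 after spared nerve injury, 50 % paw withdrawal threshold measured by von Frey up-down method, at baseline and from 0 to 6 h after a single IP injection. Doses: 3, 10 and 30 mg/kg in males; 30 mg/kg in females; vehicle 30 % DMSO. AUC over 0–6 h. n = 8. Two-way ANOVA with Tukey; one-way ANOVA with Dunnett.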

[9] = test system: voltage-gated calcium channels; type: cell-based, rat

Compound: COc1c([C@H]2[C@H](C(=O)Nc3ccnc(C(N)=O)c3)O[C@@](C)(C(F)(F)F)[C@H]2C)ccc(F)c1F [VX-548, reference compound]
- Activation k ([1]; VX-548 5 nM, DMSO control 3.70 ± 0.39): 6.18 ± 0.88
- Fast inactivation k ([1]; VX-548 5 nM, DMSO control −12.25 ± 1.08): −9.98 ± 0.99
- Activation V0.5 (mV) ([1]; VX-548 5 nM, DMSO control −24.61 ± 0.44): −19.51 ± 0.98 mV
- Fast inactivation V0.5 (mV) ([1]; VX-548 5 nM, DMSO control −52.39 ± 1.14): −59.85 ± 1.10 mV
- IV curve Peak/density (pA/pF) ([1]; VX-548 5 nM, DMSO control −358.2 ± 32.87): −200.5 ± 35.37 pA/pF

Compound: Cc1cccc(/C=N/Nc2cc(N3CCOCC3)nc(OCCc3ccccn3)n2)c1 [apilimod, reference compound]
- Lysosomal homeostasis (SH-SY5Y cells): impacted lysosomal homeostasis

Compound: CN(C)CC#Cc1ccc2[nH]c3c(c2c1)-c1nc(N)ncc1CCC3 [SGC-PIKFYVE-1]
- Lysosomal homeostasis (SH-SY5Y cells): impacted lysosomal homeostasis
- Kinome selectivity (PIKfyve): highly selective for PIKfyve
- IK+ current or peak densities (potassium channels; acute treatment, 10 μM, vs 0.1 % DMSO): did not alter
- IV curve Peak/density (pA/pF) (potassium channels; total potassium currents, SGC-PIKFYVE-1 10 µM, DMSO control 184.90 ± 17.17): 213.92 ± 21.52 pA/pF
- Motor coordination (rotarod) (naïve mice [2]): did not induce changes
- Capsaicin-induced nociceptive behaviors ([3]; female mice): able to reduce the nociceptive behaviors
- Duration of reduction of capsaicin-induced allodynia ([3]; male mice, 1 h after intraplantar capsaicin): 2 h
- Mechanical and cold sensitivity (naïve mice [4]): did not induce changes
- Viral entry (viral entry): inhibited viral entry
- Oral bioavailability and in vivo stability (snapshot PK) ([5]; CD-1 mice, 10 mg/kg IP or PO, five-hour time course): exhibited oral bioavailability and remained relatively stable in vivo
- Detectability in plasma over twenty-four hours ([5]; CD-1 mice, 10 mg/kg IP or PO, no time points between 8 and 24 h): no longer detectable after eight hours
- Adverse effects / tolerability ([5]; CD-1 mice, 30 mg/kg): did not induce any adverse effects; also recorded: well tolerated
- Detectability in plasma over twenty-four hours ([5]; CD-1 mice, 30 mg/kg IP or PO): not detectable after eight hours
- Plasma concentration relative to cellular affinity for PIKfyve ([5]; CD-1 mice, 30 mg/kg twice daily (BID) IP or PO): well above its cellular affinity for PIKfyve
- half-life ([5]; ip): ~210 min
- half-life ([5]; po, 30 mg/kg): 210 min
- Voltage-dependence of activation ([1]; 10 µM, compared to the vehicle): remained unchanged
- Hyperpolarizing shift in the voltage-dependence of inactivation ([1]; 10 µM, vs vehicle): 4 mV
- Activation k ([1]; SGC-PIKFYVE-1 1 µM, DMSO control 4.93 ± 0.44): 6.54 ± 0.66
- Fast inactivation k ([1]; SGC-PIKFYVE-1 1 µM, DMSO control −13.64 ± 1.53): −14.49 ± 1.69
- Activation V0.5 (mV) ([1]; SGC-PIKFYVE-1 1 µM, DMSO control −21.776 ± 0.50): −21.09 ± 0.74 mV
- Fast inactivation V0.5 (mV) ([1]; SGC-PIKFYVE-1 1 µM, DMSO control −53.6 ± 1.56): −51.69 ± 1.67 mV
- Activation k ([1]; SGC-PIKFYVE-1 10 µM, ProTxII set (Fig. 1), DMSO control 4.25 ± 0.42): 4.89 ± 0.56
- Fast inactivation k ([1]; SGC-PIKFYVE-1 10 µM, ProTxII set (Fig. 1), DMSO control −11.11 ± 0.74): −10.32 ± 0.73
- Activation V0.5 (mV) ([1]; SGC-PIKFYVE-1 10 µM, ProTxII set (Fig. 1), DMSO control −20.48 ± 0.48): −20.11 ± 0.63 mV
- Fast inactivation V0.5 (mV) ([1]; SGC-PIKFYVE-1 10 µM, ProTxII set (Fig. 1), DMSO control −47.42 ± 0.79): −51.51 ± 0.79 mV
- IV curve Peak/density (pA/pF) ([1]; SGC-PIKFYVE-1 10 µM, ProTxII set (Fig. 1), DMSO control −533.2 ± 42.99): −348.7 ± 38.42 pA/pF
- Activation k ([1]; SGC-PIKFYVE-1 10 µM, VX-548 set (Fig. 2), DMSO control 3.70 ± 0.39): 3.73 ± 0.47
- Fast inactivation k ([1]; SGC-PIKFYVE-1 10 µM, VX-548 set (Fig. 2), DMSO control −12.25 ± 1.08): −10.25 ± 1.63
- Activation V0.5 (mV) ([1]; SGC-PIKFYVE-1 10 µM, VX-548 set (Fig. 2), DMSO control −24.61 ± 0.44): −20.18 ± 0.55 mV
- Fast inactivation V0.5 (mV) ([1]; SGC-PIKFYVE-1 10 µM, VX-548 set (Fig. 2), DMSO control −52.39 ± 1.14): −58.85 ± 1.79 mV
- IV curve Peak/density (pA/pF) ([1]; SGC-PIKFYVE-1 10 µM, VX-548 set (Fig. 2), DMSO control −358.2 ± 32.87): −189.7 ± 47.11 pA/pF
- Effect on density of sodium currents ([1]; 1 µM): but not at 1 µM
- Effect on density of sodium currents ([1]; 10 µM): decrease in the density of sodium currents
- Plasma concentration relative to cellular affinity for PIKfyve [6]: maintained well above the cellular affinity for PIKfyve
- SNI-induced cold allodynia ([7]; female mice, 30 mg/kg IP): reduced
- SNI-induced cold allodynia, AUC between 0 and 6 h ([7]; female mice, 30 mg/kg IP): reversed SNI-induced cold allodynia
- SNI-induced cold allodynia, AUC between 0 and 6 h ([7]; male mice, 30 mg/kg IP): reversed SNI-induced cold allodynia
- SNI-induced cold allodynia ([7]; male mice, 3, 10 and 30 mg/kg IP): reduced SNI-induced cold allodynia for six hours in a dose-dependent manner
- SNI-induced tactile allodynia ([8]; female mice, 30 mg/kg IP): reduced SNI-induced tactile
- Antiallodynic effect (AUC 0-6 h), dose dependence ([8]; male neuropathic mice, 3, 10 and 30 mg/kg IP): dose-dependent
- Paw mechanical withdrawal threshold ([8]; male neuropathic mice, single IP injection 30 mg/kg, day 28 post-SNI): increase of the paw mechanical withdrawal threshold for four hours
- Calcium current density and peak current ([9]; 10 µM, vs 0.1 % DMSO): unaffected
- Fast inactivation k ([9]; total calcium currents, SGC-PIKFYVE-1 10 µM, DMSO control 0.99 ± 0.01): 0.98 ± 0.02
- Activation k ([9]; total calcium currents, SGC-PIKFYVE-1 10 µM, DMSO control 5.99 ± 0.64): 5.73 ± 0.58
- Activation V0.5 (mV) ([9]; total calcium currents, SGC-PIKFYVE-1 10 µM, DMSO control −4.68 ± 0.73): −4.31 ± 0.67 mV
- Fast inactivation V0.5 (mV) ([9]; total calcium currents, SGC-PIKFYVE-1 10 µM, DMSO control −36.91 ± 0.73): −34.76 ± 1.79 mV
- IV curve Peak/density (pA/pF) ([9]; total calcium currents, SGC-PIKFYVE-1 10 µM, DMSO control −107.71 ± 14.20): −113.06 ± 13.24 pA/pF

Compound: ProTxII [reference compound]
- Activation k ([1]; ProTxII 5 nM, DMSO control 4.25 ± 0.42): 4.17 ± 0.49
- Fast inactivation k ([1]; ProTxII 5 nM, DMSO control −11.11 ± 0.74): −11.11 ± 1.15
- Activation V0.5 (mV) ([1]; ProTxII 5 nM, DMSO control −20.48 ± 0.48): −14.89 ± 0.57 mV
- Fast inactivation V0.5 (mV) ([1]; ProTxII 5 nM, DMSO control −47.42 ± 0.79): −53.17 ± 1.24 mV
- IV curve Peak/density (pA/pF) ([1]; ProTxII 5 nM, DMSO control −533.2 ± 42.99): −207.3 ± 57.12 pA/pF
